Assay results as given in PubChem BioAssay.
Calls of active or inactive are those of the source.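 The calls were made as follows, unless noted: active = viability at or below 30% in both replicate assays; inconclusive = viability at or below 30% in just one of the two assays; inactive = the rest.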

Legend:
[1] = Her2 expression decrease, cell viability multiplex – SKBR3 breast tumor cells, AlphaScreen, ATP viability, primary screen (AID 461;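 active = Her2 level under about 52% in both replicate screens, with viability over 70% of control, limit read from the data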;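 as to Her2 level: lower value means less Her2 protein in the cells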;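 as to viability: percent of carrier control wells set as 100% viability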); conditions: SKBR3 Her2 protein level, 18-24 h, measured here: SKBR3 viability, ATP luminescence, at 10 µM
[2] = target: Receptor tyrosine-protein kinase erbB-2 (Homo sapiens) (UniProt P04626); experiment: as above; conditions: 18-24 h, at 10 µM, stronger effect = lower value
[3] = reduced viability of SK-BR-3 breast cancer cells – cell-based, 24 h, human, pilot screen (AID 572;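 active = viability at or below 10% of carrier control in both of two separate runs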;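 also: compound exposure lasted between 18 and 24 h rather than exactly 24 h; 100% = carrier-treated control wells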); conditions: SK-BR-3 viability, CellTiter-Glo luminescence, at 10 µM, stronger effect = lower value
[4] = HUVEC growth inhibition – cell-based, human, primary screen (AID 575); conditions: HUVEC proliferation, CellTiter-Glo luminescence, 72 h; at 10 µM; stronger effect = lower value;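 also: 100% = median of untreated cell wells with 0.1% DMSO on each plate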
In short: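 material = primary HUVEC, no more than 12 passages | input = 1250 cells per well | controls = vehicle and MePR control wells | measured by = CTG luminescence | times = 72 h compound incubation | format = collagen-coated 384-well format | read-out = % viability vs DMSO wells | doses = single 10 µM dose, 0.1% DMSO, from 5x medium stock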

[5] = H69AR cell proliferation blockers – human, duplicate replicates, primary screen (AID 580;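 active = viability at or under a set limit in both replicates, limit being median viability minus 3 SD, cut at about 48% in these data, passing the limit was not always enough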;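 also: 100% = mean luminescence of untreated wells and 0% = no signal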); conditions: H69AR lung tumor cells viability, ATP luminescence, 72 h; at 10 µM; stronger effect = lower value
[6] = MRP1 drug-resistance reversers in H69AR cells – cell-based, doxorubicin co-treatment, pilot screen (AID 601;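 active = viability loss from added drug above about 55%, and viability with drug at most 40%, in both replicates, limit read from the data, passing the limit was not always enough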); conditions: CellTiter-Glo, 72 h, at 10 µM; for differential viability (reversal): stronger effect = higher value
[7] = yeast transport mutant growth inhibition pilot in 384-well plates, post-Golgi transport modulator project (AID 636; in the data active = inhibition above about 31%); conditions: absorbance 615 nm, about 18 h, stronger effect = higher value
[8] = growth suppression of yeast trafficking mutant, preliminary HTS, modulators of trafficking downstream of Golgi apparatus project, 1536-format plate, OD 615 nm (AID 637; in the data active = inhibition above about 30%); conditions: yeast transport mutant growth, absorbance 615 nm, 18 h; stronger effect = higher value
[9] = H69AR cells + 2 uM doxorubicin, measured here: viability with 2 uM doxorubicin, stronger effect = lower value
[10] = H69AR cells, compound alone cytotoxicity

Chain of Receptor tyrosine-protein kinase erbB-2 (Homo sapiens) (P04626 whole entry, looked up): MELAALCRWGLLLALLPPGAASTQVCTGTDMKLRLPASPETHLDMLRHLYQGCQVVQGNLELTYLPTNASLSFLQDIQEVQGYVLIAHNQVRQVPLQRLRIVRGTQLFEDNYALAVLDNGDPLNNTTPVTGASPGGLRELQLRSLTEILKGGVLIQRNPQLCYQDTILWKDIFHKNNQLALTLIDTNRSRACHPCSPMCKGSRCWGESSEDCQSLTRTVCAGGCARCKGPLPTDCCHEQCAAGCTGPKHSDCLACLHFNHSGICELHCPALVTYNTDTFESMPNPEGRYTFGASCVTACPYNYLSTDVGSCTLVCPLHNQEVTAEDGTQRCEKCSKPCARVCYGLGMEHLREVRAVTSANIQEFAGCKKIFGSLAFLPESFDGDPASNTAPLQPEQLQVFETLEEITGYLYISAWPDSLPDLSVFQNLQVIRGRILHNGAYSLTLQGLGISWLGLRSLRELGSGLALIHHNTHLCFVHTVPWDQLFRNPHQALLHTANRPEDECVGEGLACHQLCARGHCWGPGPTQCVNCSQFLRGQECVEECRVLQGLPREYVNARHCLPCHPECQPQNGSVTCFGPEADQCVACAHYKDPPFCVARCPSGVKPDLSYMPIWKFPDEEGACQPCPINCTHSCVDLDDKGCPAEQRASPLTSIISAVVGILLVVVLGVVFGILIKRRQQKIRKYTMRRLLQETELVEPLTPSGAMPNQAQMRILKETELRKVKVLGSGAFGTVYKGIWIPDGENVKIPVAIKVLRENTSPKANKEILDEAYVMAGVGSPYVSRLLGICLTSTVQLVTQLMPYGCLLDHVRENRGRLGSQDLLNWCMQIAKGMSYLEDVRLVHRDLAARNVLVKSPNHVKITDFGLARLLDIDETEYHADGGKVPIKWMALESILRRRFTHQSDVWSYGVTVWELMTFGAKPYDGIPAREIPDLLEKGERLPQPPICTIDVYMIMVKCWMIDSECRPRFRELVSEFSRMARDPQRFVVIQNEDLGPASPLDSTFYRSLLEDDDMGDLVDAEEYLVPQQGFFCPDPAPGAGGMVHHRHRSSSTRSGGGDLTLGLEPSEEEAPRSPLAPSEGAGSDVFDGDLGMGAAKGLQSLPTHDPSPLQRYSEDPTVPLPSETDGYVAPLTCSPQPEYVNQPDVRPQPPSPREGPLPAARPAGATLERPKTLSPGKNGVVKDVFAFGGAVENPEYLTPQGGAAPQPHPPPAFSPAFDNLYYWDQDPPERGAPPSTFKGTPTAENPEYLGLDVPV

SMILES	viability [1] [%]	Her2 level [2]	viability [3]	viability [4]	viability [5]	differential viability (reversal) ([6]; H69AR cells + 2 uM doxorubicin)	viability [6, 9] [%]	viability [6, 10] [%]	inhibition [7]	inhibition [8]
COc1ccccc1OCCSc1nc2ccccc2c(=O)[nH]1	81.5	105% (inactive)	81.5% (inactive)	84.6% (inactive)	95.2% (inactive)	15.1% (inactive)	80.1	95.2	-3.97% (inactive)	-4% (inactive)
COC(=O)c1ccccc1NC(=O)c1ccc(COc2ccccc2)o1	71.5	106% (inactive)	71.5% (inactive)	94.6% (inactive)	98.3% (inactive)	0.68% (inactive)	97.6	98.3	-6.13% (inactive)	-4.1% (inactive)
N#Cc1nc(COc2ccccc2)oc1NCCCn1ccnc1	104	103% (inactive)	104% (inactive)	96.5% (inactive)	112% (inactive)	5.22% (inactive)	107	112	-0.39% (inactive)	5.56% (inactive)
O=C(CSc1nc2[nH]ncc2c(=O)n1-c1ccccc1Br)NCc1ccco1	100	80.5% (inactive)	100% (inactive)	95% (inactive)	82.9% (inactive)	5.05% (inactive)	77.8	82.9	-4.61% (inactive)	-1.77% (inactive)
NC(=O)C1(N2CCCCC2)CCN(C2CC(=O)N(Cc3cccs3)C2=O)CC1 (stereo not given)	112	103% (inactive)	112% (inactive)	101% (inactive)	98% (inactive)	6.76% (inactive)	91.3	98	-4.74% (inactive)	-0.48% (inactive)
CCNC(=O)COc1ccc(Br)cc1Cl	96	91% (inactive)	96% (inactive)	92.1% (inactive)	93.2% (inactive)	-4.36% (inactive)	97.6	93.2	-5% (inactive)	-1.9% (inactive)
COc1ccc2nc(SCC(=O)NC(C)C)[nH]c2c1	104	106% (inactive)	104% (inactive)	102% (inactive)	96.4% (inactive)	4.97% (inactive)	91.4	96.4	3.25% (inactive)	-10.8% (inactive)
CC(NS(=O)(=O)c1ccccc1)C(c1cccs1)N1CCN(C)CC1 (stereo not given)	93.5	79.5% (inactive)	93.5% (inactive)	81.1% (inactive)	94.5% (inactive)	15% (inactive)	79.4	94.5	-5% (inactive)	-6.83% (inactive)
COc1cccc(CN2CCN(C(=O)CC(C)C)CC2)c1	92.5	76% (inactive)	92.5% (inactive)	87.4% (inactive)	86.4% (inactive)	-2.34% (inactive)	88.7	86.4	0.77% (inactive)	-0.83% (inactive)
COc1ccc(C(=O)c2ccccc2)c(O)c1	86.5	110% (inactive)	86.5% (inactive)	97.7% (inactive)	106% (inactive)	13.6% (inactive)	92	106	-3.33% (inactive)	22.7% (inactive)
CC(C)C1C2=C(CC(C)(C)CC2=O)ON1c1ccccc1 (stereo not given)	90	90% (inactive)	90% (inactive)	95.8% (inactive)	93% (inactive)	-2.63% (inactive)	95.7	93	-1.6% (inactive)	-0.48% (inactive)
Cc1ccc(N=C2NC(=O)CS2)c(C)c1	71	91% (inactive)	71% (inactive)	89.7% (inactive)	102% (inactive)	5.32% (inactive)	96.7	102	-5% (inactive)	5.57% (inactive)
COc1ccc(CNC(=O)COC(=O)c2n[nH]c3ccccc23)cc1OC	88	84.5% (inactive)	88% (inactive)	89.7% (inactive)	92.6% (inactive)	8.04% (inactive)	84.6	92.6	-7.47% (inactive)	2.38% (inactive)
CC(=O)Nc1ccc2c(c1)nc(CCNC(=O)c1ccccc1)n2C	90.5	89% (inactive)	90.5% (inactive)	110% (inactive)	102% (inactive)	15.8% (inactive)	85.7	102	-8.36% (inactive)	-1.43% (inactive)
Cc1ccc(S(=O)(=O)N2CCOCC(=O)NCCOCCNC(=O)COCC2)cc1	93.5	102% (inactive)	93.5% (inactive)	95.4% (inactive)	106% (inactive)	8.95% (inactive)	96.9	106	-4.13% (inactive)	-4.26% (inactive)
Cc1cc(C)nc(SCC(=O)Nc2ncc3c(n2)CCCC3=O)n1	98.5	93.5% (inactive)	98.5% (inactive)	99% (inactive)	112% (inactive)	12.5% (inactive)	99.3	112	-1.17% (inactive)	-4.13% (inactive)
O=C1CCN(C(=O)c2ccccc2)C2CCCCC12 (stereo not given)	98	124% (inactive)	98% (inactive)	105% (inactive)	90.3% (inactive)	-0.825% (inactive)	91.1	90.3	-4.55% (inactive)	-11% (inactive)
COc1cc(C(=O)Nc2cccc(-c3nc4cc(C)ccc4o3)c2)cc(OC)c1OC	95	80% (inactive)	95% (inactive)	66.8% (inactive)	55.7% (inactive)	4.43% (inactive)	51.3	55.7	-5% (inactive)	4.76% (inactive)
C=CCc1cccc2cc(C(=O)NCc3cccnc3)c(=O)oc12	97.5	112% (inactive)	97.5% (inactive)	95% (inactive)	95% (inactive)	4.88% (inactive)	90.1	95	-0.52% (inactive)	-9.33% (inactive)
Cc1ccc(S(=O)(=O)C2(C(=O)Nc3nccs3)CC2)cc1	95	95% (inactive)	95% (inactive)	93.7% (inactive)	101% (inactive)	5.59% (inactive)	95	101	-2.44% (inactive)	-2.33% (inactive)
COCCN1C(=O)C(=O)/C(=C(/O)c2cccc(S(=O)(=O)N(C)C)c2)C12C(=O)N(C)c1ccccc12 (stereo not given)	110	91.5% (inactive)	110% (inactive)	110% (inactive)	99.5% (inactive)	3.6% (inactive)	95.9	99.5	-7.76% (inactive)	-2.38% (inactive)
CCN1C(=O)c2cccc3c(NC(=O)c4ccc5c(c4)OCCO5)ccc1c23	108	89% (inactive)	108% (inactive)	55.5% (inactive)	52.2% (inactive)	-20.3% (inactive)	72.5	52.2	-4.81% (inactive)	0.63% (inactive)
COc1cc(CN2CCN(C(=O)CC(C)C)CC2)cc(OC)c1O	114	93.5% (inactive)	114% (inactive)	103% (inactive)	102% (inactive)	5.74% (inactive)	96.8	102	-1.04% (inactive)	-4.6% (inactive)
O=C(c1ccc(-c2cccc(C(F)(F)F)c2)o1)N1CCOCC1	95.5	118% (inactive)	95.5% (inactive)	72.8% (inactive)	92.7% (inactive)	16.1% (inactive)	76.6	92.7	-4.8% (inactive)	-2.58% (inactive)
Cc1ccc(S(=O)(=O)N2CCC(C(=O)N[C@@H](Cc3ccccc3)C(=O)O)CC2)cc1	104	174% (inactive)	104% (inactive)	108% (inactive)	86.9% (inactive)	9.85% (inactive)	77.1	86.9	-4.27% (inactive)	-6.13% (inactive)
COc1ccc(OC)c(C2C3=C(CCCC3=O)Nc3c2c(=O)n(C)c(=O)n3C)c1 (stereo not given)	106	108% (inactive)	106% (inactive)	103% (inactive)	102% (inactive)	-5.08% (inactive)	107	102	-2.24% (inactive)	-0.33% (inactive)
CC1=C(C(=O)N2CCCCC2)C2(CCC(C)CC2)OC1=O (stereo not given)	90	102% (inactive)	90% (inactive)	109% (inactive)	94.2% (inactive)	12.9% (inactive)	81.3	94.2	-5.87% (inactive)	-3.61% (inactive)
COC(=O)c1sc(N)c(C(=O)OC)c1CSc1nc2sc3c(c2c(=O)n1C)CCC3	88	103% (inactive)	88% (inactive)	81.5% (inactive)	62.3% (inactive)	8.74% (inactive)	53.5	62.3	-2.84% (inactive)	2.62% (inactive)
